Results pooled from the literature.
Lines come from different studies, so protocols differ.
SMO: Protein smoothened (SMO, Homo sapiens, UniProt Q99835)
CAMK4: Calcium/calmodulin-dependent protein kinase type IV (CAMK4, Homo sapiens, UniProt Q16566)

Structure (SMILES) | target | assay | setting | endpoint | value
CCN(CC)CCCC[C@H](NC(=O)[C@H](CC(C)C)NC(=O)[C@H](C)NC(=O)[C@H](Cc1ccccc1)NC(=O)c1ccc(C(C)(C)C)cc1)C(=O)N[C@@H](CO)C(=O)OC | Histone-lysine N-methyltransferase 2A (KMT2A, Homo sapiens, UniProt Q03164) | thermal stability, DSF | 25 µM | ΔTm | 0.04 °C
COc1cc(C(=O)NC(N)=Nc2ccc(C)c(NC(=O)c3ccc(-c4ccccc4)cc3)c2)cc(OC)c1OC | SMO | GTPγS binding, agonist, radiometric | cell membranes | Emax | -88.6%
CC[C@H](C)[C@@H](C(=O)O[C@@H](CC(C)C)C(=O)N[C@@H](CC(C)C)C(=O)N[C@@H](C)/C=C/C(=O)N1C(=O)C=C(OC)[C@@H]1C)N(C)C | FP2A (Plasmodium falciparum, UniProt Q8I6U4) | enzyme activity, inhibitor, fluorescence | pH 6 | kinact/KI | 58600 M⁻¹ s⁻¹
Cc1ncc(C)n2nc(/C=C/c3nc(N4CCCC4)cc(N4CCOCC4)n3)nc12 | Angiotensin-converting enzyme (ACE, Homo sapiens, UniProt P12821) | enzyme activity, inhibitor | 10 µM | inhibition | -13%
Cc1nn(C)cc1-c1nc2c(N3CCN(Cc4ccc(Cl)cc4)CC3)c(Cl)cnc2[nH]1 | CAMK4 | binding, competition with immobilised ligand | 1 µM | remaining binding | 100%
C#Cc1n[nH]c2c(-c3cn(C(C)c4ccccn4)c(=O)[nH]c3=O)cc(F)cc12 (centres unmarked) | AP2-associated protein kinase 1 (AAK1, Homo sapiens, UniProt Q2M2I8) | enzyme activity, inhibitor | 1 µM | inhibition | 4.8%
Nc1ncc(-c2nc(N3CCOCC3)nc(N3CCOCC3)n2)c(C(F)F)n1 | CAMK4 | binding, competition with immobilised ligand | 10 µM | remaining binding | 66%
CC1=C2C[C@H]3[C@@H](CC=C4C[C@@H](O)CC[C@@]43C)[C@@H]2CC[C@]12O[C@@H]1C[C@H](C)CN[C@H]1[C@H]2C | Protein smoothened (SMO, Homo sapiens, UniProt Q99835, D473H) | GTPγS binding, agonist, radiometric | cell membranes | Emax | -107%
COc1ncccc1-c1cnn2ccc(N3CCN(C(=O)OC(C)C)CC3)nc12 | CAMK4 | binding, competition with immobilised ligand | 1 µM | remaining binding | 100%
Cc1cnc(-c2cc(N3CCN(C(=O)CCS(C)(=O)=O)CC3)ncc2Cl)c(C)c1 | SMO | GTPγS binding, agonist, radiometric | cell membranes | Emax | -60.4%
O=C(Nc1cccnn1)N1CCN([C@@H]2CCOc3cc(C(F)(F)F)ccc32)CC1 | Caspase-3 (CASP3, Homo sapiens, UniProt P42574) | cell-free assay, inhibitor | 20 µM | inhibition | 1%
